The results in this text go back to ChEMBL document CHEMBL1122708, “Preparation and antibacterial activities of new 1,2,3-diazaborine derivatives and analogues” (1984).

In assay [1] the test system is Escherichia coli. The assay is described as follows: Antibacterial activity againist Escherichia coli 120 infected NMRI mice after peroral administration. The note with it: po. It is filed as functional. Put shortly: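 ED50 in NMRI mice infected intraperitoneally with E. coli 120; compound given orally immediately and 5 h after infection.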
The subject of assay [2] is Salmonella typhimurium. Nature of the assay: Minimum inhibitory concentration of compound against Salmonella Typhimurium delta 119. It is filed as functional, Salmonella enterica subsp. enterica serovar Typhimurium. The note with it: Salmonella enterica.
Assay [3] has as its system Escherichia coli. Nature of the assay: Minimum inhibitory concentration of compound against Escherichia coli delta 120. It is filed as functional.
The test system of assay [4] is Klebsiella pneumoniae. The assay is described as follows: Minimum inhibitory concentration of compound against Klebsiella pneumoniae delta 217. It is filed as functional.
In assay [5] the test system is Klebsiella aerogenes. Nature of the assay: Minimum inhibitory concentration of compound against Enterobacter aerogenes delta 220. Format: functional.
Assay [6] relates to Proteus mirabilis. Nature of the assay: Minimum inhibitory concentration against Proteus mirabilis delta 89. Format: functional.
The test system of assay [7] is Neisseria gonorrhoeae. The assay is described as follows: Minimum inhibitory concentration of compound against Neisseria gonorrhoeae W2. Format: functional. Put shortly:
(§1)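 Agar dilution on Kellogg agar, 10⁶ colony forming units, incubated 20 h at 36 °C in 5% CO₂; MIC is the lowest concentration giving no visible growth.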

The test system of assay [8] is Neisseria gonorrhoeae. Nature of the assay: Minimum inhibitory concentration of compound against Neisseria gonorrhoeae AS 7720. It is filed as functional. Summed up: as §1

≈ marks a conversion by molar mass, not a printed value. Where only a bound is given, the exact number is not on record here.

As for `Cc1ccc(S(=O)(=O)N2N=C(c3ccccc3)c3ccccc3B2O)cc1`, in assay [1], the ED50 (usually the midpoint of the dose-response relation) is greater than 300 mg/kg. Besides, the MIC in assay [2] and in assay [3] was greater than 50 µg/mL each time.

In turn, `Cc1ccc(S(=O)(=O)N2N=Cc3c(ccn3Cc3ccccc3)B2O)cc1` came in with an ED50 in assay [1] greater than 600 mg/kg. The MIC (commonly the least concentration at which growth counts as inhibited) is greater than 50 µg/mL in assay [2]; greater than 50 µg/mL in assay [3]; 50 µg/mL (≈ 132 µM) in assay [4]; greater than 50 µg/mL in assay [5]; 50 µg/mL (≈ 132 µM) in assay [6].

`Cc1ccc(S(=O)(=O)N2N=Cc3c(ccn3C)B2O)cc1` registered an ED50 in assay [1] greater than 300 mg/kg. Moreover, the MIC in assay [2] and in assay [3] was greater than 50 µg/mL each time.

`Cc1ccc(S(=O)(=O)N2N=Cc3c(Cl)cccc3B2O)cc1`: the ED50 in assay [1] is roughly 100 mg/kg. Also, the MIC in assay [2] and in assay [3] was greater than 50 µg/mL in each case.

In turn, `Cc1ccc(S(=O)(=O)N2N=Cc3c(C)ccc(C)c3B2O)cc1` displayed an ED50 in assay [1] greater than 600 mg/kg. Also, the MIC in assay [2], in assay [3], in assay [4], in assay [5] and in assay [6] was greater than 50 µg/mL throughout.

As to `Cc1ccc(S(=O)(=O)N2N=Cc3c(Cl)cc(Cl)cc3B2O)cc1`, the ED50 in assay [1] is greater than 100 mg/kg. The MIC in assay [2] and in assay [3] was greater than 50 µg/mL throughout.

For `Cc1cc(C)c(S(=O)(=O)N2N=Cc3c(F)cccc3B2O)c(C)c1`, the ED50 in assay [1] is greater than 100 mg/kg. Moreover, the MIC in assay [2] is greater than 50 µg/mL; in assay [3], greater than 50 µg/mL; in assay [4] it was 50 µg/mL (≈ 144 µM); in assay [5], greater than 50 µg/mL; in assay [6], 10 µg/mL (≈ 28.9 µM).

Regarding `CC1=NN(S(=O)(=O)c2ccc(C)cc2)B(O)c2ccccc21`, in assay [1], the ED50 is roughly 100 mg/kg. Also, the MIC in assay [2] and in assay [3] was greater than 50 µg/mL in each case.

Compound `Cc1ccc(S(=O)(=O)N2N=Cc3scc(Br)c3B2O)cc1` had an ED50 in assay [1] greater than 300 mg/kg. Moreover, the MIC was greater than 50 µg/mL in assay [2]; greater than 50 µg/mL in assay [3]; greater than 50 µg/mL in assay [4]; greater than 50 µg/mL in assay [5]; 50 µg/mL (≈ 130 µM) in assay [6].

For `Cc1ccc2c(c1)C=NN(S(=O)(=O)N(C)C)B2O`, the MIC in assay [2] was 12.5 µg/mL (≈ 46.8 µM); in assay [3], greater than 50 µg/mL; in assay [4] it was 6.25 µg/mL (≈ 23.4 µM); in assay [7], 8 µg/mL (≈ 29.9 µM); in assay [5], greater than 50 µg/mL; in assay [8], 8 µg/mL (≈ 29.9 µM). This compound registered an MIC in assay [6] of 6.25 µg/mL (≈ 23.4 µM).

`Cc1ccc(S(=O)(=O)N2N=Cc3cc(N)ccc3B2O)cc1`: the ED50 in assay [1] was greater than 300 mg/kg. Further, the MIC was greater than 50 µg/mL in assay [2]; greater than 50 µg/mL in assay [3]; 50 µg/mL (≈ 159 µM) in assay [4]; greater than 50 µg/mL in assay [5]; 50 µg/mL (≈ 159 µM) in assay [6].

Take `Cc1ccc(S(=O)(=O)N2N=Cc3ccc(C(=O)O)cc3B2O)cc1`: the MIC in assay [2] and in assay [3] was greater than 50 µg/mL each time.

In assay [1], `Cc1ccc(S(=O)(=O)N2N=Cc3ccc(O)cc3B2O)cc1` returned an ED50 of roughly 300 mg/kg. For the same compound, the MIC in assay [2] and in assay [3] was greater than 50 µg/mL each time.

In assay [1], `Cc1ccc(S(=O)(=O)N2N=Cc3ccc(F)cc3B2O)cc1` yielded an ED50 of roughly 250 mg/kg. The MIC in assay [2] and in assay [3] was greater than 50 µg/mL throughout.

In assay [1], `O=[N+]([O-])c1ccc(S(=O)(=O)N2N=Cc3c(F)cccc3B2O)cc1` came in with an ED50 of roughly 100 mg/kg. The MIC is 50 µg/mL (≈ 143 µM) in assay [2] and greater than 50 µg/mL in assay [3].

Take `CC(=O)Nc1ccc2c(c1)B(O)N(S(=O)(=O)c1ccc(C)cc1)N=C2`: the ED50 in assay [1] was greater than 300 mg/kg. In addition, the MIC in assay [2] and in assay [3] was greater than 50 µg/mL in each case.

In turn, `Cc1ccc(S(=O)(=O)N2N=Cc3cc(Cl)c(Cl)cc3B2O)cc1` gave an ED50 in assay [1] greater than 100 mg/kg. Besides, the MIC in assay [2] and in assay [3] was greater than 50 µg/mL each time.

Regarding `Cc1ccc(S(=O)(=O)N2N=Cc3c(Br)cccc3B2O)cc1`, in assay [1], the ED50 is greater than 100 mg/kg. The minimal inhibitory concentration (MIC) in assay [2] and in assay [3] was greater than 50 µg/mL throughout.

In the case of `CS(=O)(=O)N1N=Cc2ccccc2B1O`, the MIC in assay [2] and in assay [3] was greater than 50 µg/mL in each case.
